Test results as given in ChEMBL document CHEMBL3085725, “Design, synthesis and molecular modelling studies of novel 3-acetamido-4-methyl benzoic acid derivatives as inhibitors of protein tyrosine phosphatase 1B” (Eur J Med Chem, 2013).
pIC50: −log10 of the molar value.

Assays:
[1] = target: T1, Tyrosine-protein phosphatase non-receptor type 1 (Homo sapiens) (UniProt P18031); test: Inhibition of recombinant human PTP1B at 10 uM by malachite green assay relative to control
T1 sequence (whole entry): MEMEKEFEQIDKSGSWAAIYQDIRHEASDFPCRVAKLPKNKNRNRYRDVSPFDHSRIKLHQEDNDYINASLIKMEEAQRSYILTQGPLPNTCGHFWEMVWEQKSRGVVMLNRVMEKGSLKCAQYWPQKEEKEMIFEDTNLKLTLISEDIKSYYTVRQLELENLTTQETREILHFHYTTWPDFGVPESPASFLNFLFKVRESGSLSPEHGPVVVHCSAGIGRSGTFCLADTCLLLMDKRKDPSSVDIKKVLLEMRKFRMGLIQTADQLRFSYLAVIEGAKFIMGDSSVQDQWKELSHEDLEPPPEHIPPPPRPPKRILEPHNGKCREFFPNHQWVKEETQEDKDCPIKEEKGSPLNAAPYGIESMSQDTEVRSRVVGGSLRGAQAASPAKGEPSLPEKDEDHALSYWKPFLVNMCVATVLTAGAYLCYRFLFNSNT
In short: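 Human recombinant PTP1B incubated with test compound at 10 µM; DMSO as control. Colorimetric, non-radioactive assay detecting free phosphate released, read with Biomol red phosphate reagent (malachite green basis). Percent inhibition is calculated against control activity without inhibitor, taken as 100%, from three independent sets of experiments.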

[2] = target: T2, Tyrosine-protein phosphatase non-receptor type 1 (Homo sapiens, UniProt P18031); test: Inhibition of recombinant human PTP1B by malachite green assay
T2 sequence (P18031 whole entry): T1 sequence (whole entry)
In short: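 Human recombinant PTP1B; compounds giving around 50% inhibition at 10 µM are retested at six concentrations. Free phosphate released is detected colorimetrically with Biomol red (malachite green).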

Danio rerio [3] = species on record: Danio rerio; test: Toxicity in zebra fish embryo assessed as death at 10 uM after 24 to 72 hrs by visible light microscopy; format: organism-based; conditions: zebrafish, in vivo
In short: (§1)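 Wild-type Indian zebrafish strain kept at 28 °C, 14:10 h light/dark. Embryos from natural mating raised 24 h in E3 medium, dechorionated at 24 hpf with 500 µg/ml Pronase K for 10 min. Six embryos per well exposed to compound at 10 µM final in 0.1% DMSO for 24, 48 and 72 h. Controls received 0.1% DMSO. Embryos scored under visible light microscopy at intervals.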

Danio rerio [4] = test: Toxicity in zebra fish embryo assessed as oedema at 10 uM after 24 to 72 hrs by visible light microscopy; format: organism-based; conditions: zebrafish, in vivo; in short: as §1
Danio rerio [5] = species on record: Danio rerio; test: Toxicity in zebra fish embryo assessed as deformation at 10 uM after 24 to 72 hrs by visible light microscopy; format: organism-based; conditions: zebrafish, in vivo; in short: as §1
Danio rerio [6] = species on record: Danio rerio; test: Toxicity in zebra fish embryo assessed as developmental delay at 10 uM after 24 to 72 hrs by visible light microscopy; format: organism-based; conditions: zebrafish, in vivo; in short: as §1

Cc1ccc(C(=O)O)cc1NC(=O)CSc1nc2ccccc2s1
inhibition [1]: 57.5% | pIC50 [2]: 5.07

Cc1ccc(C(=O)O)cc1NC(=O)CSc1nnc(-c2ccccc2O)o1
inhibition [1]: 38.8%

Cc1ccc(C(=O)O)cc1NC(=O)CSc1nnc(-c2ccc(Cl)cc2Cl)o1
inhibition [1]: 43.3%

Cc1ccc(C(=O)O)cc1NC(=O)CSc1nc2ccccc2[nH]1
inhibition [1]: 47.8% | pIC50 [2]: 4.82

COc1cc(-c2nnc(SCC(=O)Nc3cc(C(=O)O)ccc3C)o2)cc(OC)c1OC
inhibition [1]: 50.7% | pIC50 [2]: 5.01

Cc1ccc(C(=O)O)cc1NC(=O)CSc1nnc(-c2ccc(O)cc2)o1
inhibition [1]: 47% | pIC50 [2]: 4.99

COc1ccc2[nH]c(SCC(=O)Nc3cc(C(=O)O)ccc3C)nc2c1
Activity (Danio rerio [3]): Non-toxic | Activity (Danio rerio [4]): Non-toxic | Activity (Danio rerio [5]): Non-toxic | Activity (Danio rerio [6]): Non-toxic | inhibition [1]: 57.5% | pIC50 [2]: 5.09

Cc1ccc(C(=O)O)cc1NC(=O)CSc1nnc(-c2ccccc2Cl)o1
inhibition [1]: 27.5%

Cc1ccc(C(=O)O)cc1NC(=O)CSc1nc2ccccc2o1
inhibition [1]: 32.8%

Cc1ccc(C(=O)O)cc1NC(=O)CSc1nnc(-c2cccc(Cl)c2Cl)o1
inhibition [1]: 29.9%

Cc1ccc(-c2nnc(SCC(=O)Nc3cc(C(=O)O)ccc3C)o2)cc1
inhibition [1]: 51.5% | pIC50 [2]: 5.05

Cc1ccc(C(=O)O)cc1NC(=O)CSc1nc2cc([N+](=O)[O-])ccc2[nH]1
inhibition [1]: 26.9%
